Experimental data reported in ChEMBL document CHEMBL1240333, “Surveying polypeptide and protein domain conformation and association with FlAsH and ReAsH” (Nat Chem Biol, 2007).
The source made the active and inactive calls. No cut-off for these calls is given here. Peptide text beside a SMILES is read from it.

Columns and labels:
Transcription factor Jun [1] = molecular target: T1, Transcription factor Jun (Homo sapiens, UniProt P05412); test: Binding affinity to wild-type c-Jun homodimer at by circular dichroism spectroscopy
T1 sequence (P05412 whole entry): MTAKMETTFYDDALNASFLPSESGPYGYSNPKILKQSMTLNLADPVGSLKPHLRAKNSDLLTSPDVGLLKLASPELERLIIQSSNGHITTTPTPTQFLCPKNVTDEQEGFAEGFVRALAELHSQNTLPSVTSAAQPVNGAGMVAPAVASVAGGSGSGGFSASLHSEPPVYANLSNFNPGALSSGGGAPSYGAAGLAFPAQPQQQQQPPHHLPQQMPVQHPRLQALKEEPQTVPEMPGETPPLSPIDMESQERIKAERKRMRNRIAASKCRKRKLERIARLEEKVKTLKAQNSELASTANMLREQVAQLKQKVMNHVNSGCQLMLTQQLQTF

Transcription factor Jun [2] = molecular target: T1, Transcription factor Jun; test: Binding affinity to c-Jun homodimer containing bipartite tetracysteine motif at 100 nM
Transcription factor Jun [3] = molecular target: T1, Transcription factor Jun; test: Binding affinity to wild type c-Jun homodimer by circular dichroism spectroscopy
Transcription factor Jun [4] = molecular target: T1, Transcription factor Jun; test: Binding affinity to c-Jun homodimer containing bipartite tetracysteine motif at 25 nM
How it was run: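 Fluorescence titration: 25 nM FlAsH or ReAsH titrated with increasing synthetic peptide or protein domain in 100 mM Tris-HCl pH 7.8 with 3.5 mM TCEP, 1 mM EDT, 1 mM EDTA. Emission read at 530 ± 12.5 nm (FlAsH) or 630 ± 17.5 nm (ReAsH) after reaching equilibrium, tracked over time. Apparent Kd taken from intensity versus concentration. Points are means of ≥3 independent titrations ± s.d.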

With `CC[C@H](C)[C@H](NC(=O)[C@H](CCCNC(=N)N)NC(=O)[C@H](Cc1c[nH]c2ccccc12)NC(C)=O)C(=O)N[C@@H](C)C(=O)N[C@@H](CCCNC(=N)N)C(=O)N[C@@H](CC(C)C)C(=O)N[C@@H](CCC(=O)O)C(=O)N[C@@H](CCC(=O)O)C(=O)N[C@@H](CCCCN)C(=O)N[C@H](C(=O)N[C@@H](CCCCN)C(=O)N[C@H](C(=O)N[C@@H](CC(C)C)C(=O)N[C@@H](CCCCN)C(=O)N[C@@H](C)C(=O)N[C@@H](CCC(N)=O)C(=O)N[C@@H](CC(N)=O)C(=O)N[C@@H](CO)C(=O)N[C@@H](CCC(=O)O)C(=O)N[C@@H](CC(C)C)C(=O)N[C@@H](C)C(=O)N[C@@H](CO)C(=O)N[C@H](C(=O)N[C@@H](C)C(=O)N[C@@H](CC(N)=O)C(=O)N[C@@H](CCSC)C(=O)N[C@@H](CC(C)C)C(=O)N[C@@H](CCCNC(=N)N)C(=O)N[C@@H](CCC(=O)O)C(=O)N[C@@H](CCC(N)=O)C(=O)N[C@H](C(=O)N[C@@H](C)C(=O)N[C@@H](CCC(N)=O)C(=O)N[C@@H](CC(C)C)C(=O)N[C@@H](CCCCN)C(=O)N[C@@H](CCC(N)=O)C(=O)N[C@@H](CCCCN)C(=O)N[C@H](C(=O)N[C@@H](CS)C(=O)N[C@@H](CS)C(N)=O)C(C)C)C(C)C)[C@@H](C)O)[C@@H](C)O)C(C)C` (Ac-WRIARLEEKVKTLKAQNSELASTANMLREQVAQLKQKVCC-NH2) the Kd (Transcription factor Jun [1]) was 10 µM, the Activity (Transcription factor Jun [2]) was “Active” and the Activity (Transcription factor Jun [3]) was “inactive”. The Activity (Transcription factor Jun [4]) was “Active”.
